{"source": "paper PMC6904115", "about": "(Neuropharmacology, 2019)", "key": {"[1]": {"target": "T1, Y1 receptor (Rattus norvegicus, UniProt P21555)", "T1 sequence (P21555 1-382)": "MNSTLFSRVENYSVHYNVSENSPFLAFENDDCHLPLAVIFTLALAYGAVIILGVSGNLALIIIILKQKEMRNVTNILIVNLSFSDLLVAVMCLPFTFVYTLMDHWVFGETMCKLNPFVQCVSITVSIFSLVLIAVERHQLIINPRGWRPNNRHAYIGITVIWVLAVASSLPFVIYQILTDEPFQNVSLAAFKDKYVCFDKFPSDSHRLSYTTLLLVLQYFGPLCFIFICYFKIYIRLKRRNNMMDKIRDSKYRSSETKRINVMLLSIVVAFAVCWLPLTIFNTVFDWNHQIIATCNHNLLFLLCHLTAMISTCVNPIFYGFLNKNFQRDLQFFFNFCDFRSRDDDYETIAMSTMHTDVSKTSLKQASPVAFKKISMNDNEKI", "assay": "Y1 receptor internalization", "assay_type": "cell-based", "settings": "for Y1 receptor internalization / NPY release by chemical stimulus, summary: spinal cord slices"}, "[2]": {"system": "substance P release in the dorsal horn", "settings": "ref Chen et al., cited from earlier work"}, "[3]": {"target": "T1, Y1 receptor", "assay_type": "cell-based", "settings": "with 100 nM NPY; each inhibitor 10 μM; 35 °C, 10 min"}, "[4]": {"target": "T1, Y1 receptor", "assay": "Y1 receptor internalization induced by capsaicin stimulation of the dorsal root", "assay_type": "cell-based", "procedure,_shortened": "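Rat lumbar (L2-L4) slices, 400 μm, keeping one >8 mm dorsal root; recovered 1 h at 35 °C in aCSF (5 mM KCl). Root sealed with grease into side compartment of aCSF + 1 μM capsaicin, 10 min, while slice superfused at 35 °C; 10 min further superfusion, immersion-fixed, 25 μm cryosections, Y1 antiserum 1:500, confocal. Ipsilateral vs contralateral; repeated-measures 2-way ANOVA, Holm-Sidak.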"}, "[5]": {"system": "opioid release in spinal cord slices", "settings": "cited from earlier work"}, "[6]": {"system": "inhibitory interneurons in the dorsal horn", "settings": "four classes of inhibitory interneurons; ref Polgar et al. (2013); cited from earlier work"}, "[7]": {"system": "MOR", "settings": "ref Song and Marvizon, 2003a; cited from earlier work"}, "[8]": {"system": "NK1R", "settings": "compared with endogenous opioids; ref Marvizon et al., 2003b; cited from earlier work"}, "[9]": {"target": "T1, Y1 receptor", "assay_type": "cell-based"}}, "note": "“Also recorded” adds a separate entry of the source.", "data": [{"molecule": "O=C(Nc1ncnc2c1ncn2[C@@H]1O[C@@H]2COP(=O)(O)OC2C1O)c1ccccc1", "note": "(stereo in doubt) [6-Bnz-cAMP, 6-benzoyl-3′,5′-cyclic monophosphate]", "values": [{"measurement": "Y1 receptor internalization by protein kinase A activator", "setting": "[1]; 10 nM, 60 min, 35 °C", "result": "induced a substantial amount of Y1 receptor internalization"}, {"measurement": "Y1 receptor internalization / NPY release by chemical stimulus, summary", "setting": "[1]", "result": "induced Y1 receptor internalization"}]}, {"molecule": "Nc1ncnc2c1nc(Br)n2[C@@H]1O[C@@H]2COP(=O)(O)O[C@H]2[C@H]1O", "note": "[8-Br-cAMP, 8-bromoadenosine-3′,5′-cyclic monophosphate]", "values": [{"measurement": "substance P release by cell-permeable cAMP analogs", "setting": "[2]; dorsal horn, 2018", "result": "induce substance P release"}]}, {"molecule": "CC(N)C(=O)N1CCCC1C#N", "note": "(stereo not drawn) [Ala-Pyrr-CN, alanine-pyrrolidine-nitrile]", "values": [{"measurement": "effect on NPY-induced Y1 receptor internalization", "setting": "[3]", "result": "did not significantly increase NPY-induced Y1 receptor internalization"}]}, {"molecule": "CC1(C)C(=O)N=C2C1=C(O)C(=O)c1ccccc12", "note": "[BVT948, 4-hydroxy-3,3-dimethyl-2H-benz[g]indole-2,5(3H)-dione]", "values": [{"measurement": "substance P release by BVT948", "setting": "[2]; 2014b, Chen et al., 2010", "result": "increases substance P release"}, {"measurement": "Y1 receptor internalization after BVT948 preincubation and NMDA+D-Ser", "setting": "[1]; 10 μM BVT948 60 min, then 10 μM NMDA + D-serine 2 min, 8 min aCSF", "result": "also released NPY"}]}, {"molecule": "N#Cc1cc2[nH]c(=O)c(=O)[nH]c2cc1[N+](=O)[O-]", "note": "[CNQX]", "values": [{"measurement": "effect on dorsal root capsaicin-induced Y1 internalization", "setting": "[4]; slice superfused with 10 μM CNQX 10 min, 1 μM capsaicin on dorsal root", "result": "blocked; also recorded: eliminated the effect of capsaicin"}, {"measurement": "effect on capsaicin-induced Y1R internalization", "setting": "[1]; 10 μM CNQX with 1 μM capsaicin, 10 min, whole slice", "result": "decreased the Y1R internalization induced by capsaicin to near control levels"}]}, {"molecule": "[Cl-].[K+]", "note": "[KCl]", "values": [{"measurement": "opioid release by KCl", "setting": "[5]; 30 mM KCl, 2 min, spinal cord slices, ref Chen et al., 2008", "result": "induced abundant opioid release"}, {"measurement": "neurons with Y1 receptor internalization, KCl", "setting": "[1]; 30 mM KCl 2 min, then 8 min aCSF, 35 °C", "result": "> 80", "unit": "%"}, {"measurement": "Y1 receptor internalization / NPY release by chemical stimulus, summary", "setting": "[1]", "result": "induced Y1 receptor internalization"}]}, {"molecule": "COc1cc(CNC(=O)CCCC/C=C/C(C)C)ccc1O", "note": "[capsaicin]", "values": [{"measurement": "opioid release by capsaicin", "setting": "[5]; dorsal horn, ref Song and Marvizon, 2003b", "result": "not opioid release"}, {"measurement": "Y1 receptor internalization by dorsal root capsaicin", "setting": "[4]; 1 μM capsaicin on dorsal root (side chamber), 10 min", "result": "induced NPY release; also recorded: evoked substantial Y1 receptor internalization, which was significantly higher than in control slices"}, {"measurement": "neurons with Y1 receptor internalization, capsaicin", "setting": "[1]; 1 μM capsaicin, 10 min, whole slice, 35 °C", "result": "approximately 50%"}, {"measurement": "Y1 receptor internalization / NPY release by chemical stimulus, summary", "setting": "[1]", "result": "induced Y1 receptor internalization"}, {"measurement": "pERK induction", "setting": "[6]", "result": "induced pERK only in the galanin and NPY neurons"}]}, {"molecule": "Ile-Pro-Ile", "values": [{"measurement": "effect on NPY-induced Y1 receptor internalization", "setting": "[3]", "result": "did not significantly increase NPY-induced Y1 receptor internalization"}]}, {"molecule": "Leu-enkephalin", "values": [{"measurement": "reduction by peptidases of potency to induce MOR internalization", "setting": "[7]", "result": "two orders of magnitude"}]}, {"molecule": "formalin", "values": [{"measurement": "pERK induction", "setting": "[6]", "result": "induced pERK only in the galanin and NPY neurons"}]}, {"molecule": "substance P", "values": [{"measurement": "cleavage by peptidases", "setting": "[8]", "result": "much less readily"}]}, {"molecule": "ω-conotoxin MVIIC", "values": [{"measurement": "effect on electrically evoked Y1 receptor internalization, ipsilateral", "setting": "[9]", "result": "decreased"}]}]}
